Test results: ChEMBL document CHEMBL1629614, “Inhibition of methionyl-tRNA synthetase by REP8839 and effects of resistance mutations on enzyme activity” (Antimicrob Agents Chemother, 2009)
Where a chain is given by its changes, count along the chain named. In names and notes the source's numbering stands.

Tests used:
[1] = compound: C=C(F)c1sc(CNCCCNc2cc(=O)c3ccccc3[nH]2)c(C)c1Br; assay: Activity of Staphylococcus aureus MetRS I57N, I238F mutant by ATP:PPi exchange assay in presence of methionine
Outline: (§1)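 Purified S. aureus MetRS (wild type or mutant; E. coli-expressed, ammonium sulfate cut, anion exchange) at 30 nM. ATP:PPi exchange at 30°C in 100 mM Tris-HCl pH 8.0, 5–10 mM Mg acetate, 80 mM KCl, 2.5 mM DTT, [32P]PPi plus cold PPi equal to ATP. Quenched with EDTA over 1–10 min, PEI-cellulose TLC, phosphorimager. Initial velocities versus varied ATP or methionine fit to Michaelis-Menten.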

[2] = compound: C=C(F)c1sc(CNCCCNc2cc(=O)c3ccccc3[nH]2)c(C)c1Br; assay: Ratio of Kcat to Km for Staphylococcus aureus MetRS I57N I238F mutant in presence of methionine
Outline: (§2)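 Purified recombinant S. aureus MetRS (30 nM) was assayed by ATP:PPi exchange at 30°C in Tris pH 8.0 with Mg acetate, KCl and DTT. [32P]PPi was matched to ATP, and ATP or methionine was varied. Time points from 1 to 10 min were quenched with EDTA, separated by PEI-cellulose TLC and read by phosphorimager. Initial rates were fitted to Michaelis-Menten.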

[3] = compound: C=C(F)c1sc(CNCCCNc2cc(=O)c3ccccc3[nH]2)c(C)c1Br; assay: Activity of Staphylococcus aureus MetRS I57N, I238F mutant by ATP:PPi exchange assay in presence of ATP; outline: as §1
[4] = compound: C=C(F)c1sc(CNCCCNc2cc(=O)c3ccccc3[nH]2)c(C)c1Br; assay: Activity of streptococcus aureus MetRS I57N, I238F mutant by scintillation proximity assay in presence of tRNA; details: Staphylococcus aureus
[5] = compound: C=C(F)c1sc(CNCCCNc2cc(=O)c3ccccc3[nH]2)c(C)c1Br; assay: Ratio of Kcat to Km for Staphylococcus aureus MetRS I57N I238F mutant in presence of ATP; outline: as §2
[6] = compound: C=C(F)c1sc(CNCCCNc2cc(=O)c3ccccc3[nH]2)c(C)c1Br; assay: Ratio of Kcat to Km for Staphylococcus aureus MetRS I57N I238F mutant in presence of tRNA
Outline: (§3)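 Purified recombinant S. aureus MetRS was assayed by tRNA aminoacylation at 30°C for 1 to 7.5 min to obtain initial rates. Buffer was Tris pH 8.0 with Mg acetate, 2.5 mM ATP, KCl, DTT, BSA, [3H]methionine and crude E. coli tRNA. Reactions were EDTA-stopped, and charged tRNA was read by scintillation proximity with polylysine beads at pH 2.0.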

[7] = compound: C=C(F)c1sc(CNCCCNc2cc(=O)c3ccccc3[nH]2)c(C)c1Br; assay: Ratio of Kcat to Km for Staphylococcus aureus MetRS I57N G54S mutant in presence of methionine; outline: as §2
[8] = compound: C=C(F)c1sc(CNCCCNc2cc(=O)c3ccccc3[nH]2)c(C)c1Br; assay: Ratio of Kcat to Km for Staphylococcus aureus MetRS I57N G54S mutant in presence of ATP; outline: as §2
[9] = compound: C=C(F)c1sc(CNCCCNc2cc(=O)c3ccccc3[nH]2)c(C)c1Br; assay: Activity of streptococcus aureus MetRS I57N, G54S mutant by scintillation proximity assay in presence of tRNA; details: Staphylococcus aureus
[10] = compound: C=C(F)c1sc(CNCCCNc2cc(=O)c3ccccc3[nH]2)c(C)c1Br; assay: Activity of Staphylococcus aureus MetRS I57N, G54S mutant by ATP:PPi exchange assay in presence of ATP; outline: as §1
[11] = compound: C=C(F)c1sc(CNCCCNc2cc(=O)c3ccccc3[nH]2)c(C)c1Br; assay: Activity of Staphylococcus aureus MetRS I57N, G54S mutant by ATP:PPi exchange assay in presence of methionine; outline: as §1
[12] = compound: C=C(F)c1sc(CNCCCNc2cc(=O)c3ccccc3[nH]2)c(C)c1Br; assay: Ratio of Kcat to Km for Staphylococcus aureus MetRS I57N G54S mutant in presence of tRNA; outline: as §3
[13] = compound: C=C(F)c1sc(CNCCCNc2cc(=O)c3ccccc3[nH]2)c(C)c1Br; assay: Activity of Staphylococcus aureus MetRS G54A, A64P mutant by ATP:PPi exchange assay in presence of ATP; outline: as §1
[14] = compound: C=C(F)c1sc(CNCCCNc2cc(=O)c3ccccc3[nH]2)c(C)c1Br; assay: Ratio of Kcat to Km for Staphylococcus aureus MetRS G54A A64P mutant in presence of methionine; outline: as §2
[15] = compound: C=C(F)c1sc(CNCCCNc2cc(=O)c3ccccc3[nH]2)c(C)c1Br; assay: Activity of Staphylococcus aureus MetRS G54A, A64P mutant by ATP:PPi exchange assay in presence of methionine; outline: as §1
[16] = compound: C=C(F)c1sc(CNCCCNc2cc(=O)c3ccccc3[nH]2)c(C)c1Br; assay: Ratio of Kcat to Km for Staphylococcus aureus MetRS G54A A64P mutant in presence of ATP; outline: as §2
[17] = compound: C=C(F)c1sc(CNCCCNc2cc(=O)c3ccccc3[nH]2)c(C)c1Br; assay: Activity of streptococcus aureus MetRS G54A, A64P mutant by scintillation proximity assay in presence of tRNA; details: Staphylococcus aureus
[18] = compound: C=C(F)c1sc(CNCCCNc2cc(=O)c3ccccc3[nH]2)c(C)c1Br; assay: Ratio of Kcat to Km for Staphylococcus aureus MetRS G54A A64P mutant in presence of tRNA; outline: as §3
[19] = compound: C=C(F)c1sc(CNCCCNc2cc(=O)c3ccccc3[nH]2)c(C)c1Br; assay: Activity of Staphylococcus aureus MetRS I57N, A247E mutant by ATP:PPi exchange assay in presence of ATP; outline: as §1
[20] = compound: C=C(F)c1sc(CNCCCNc2cc(=O)c3ccccc3[nH]2)c(C)c1Br; assay: Ratio of Kcat to Km for Staphylococcus aureus MetRS I57N A247E mutant in presence of methionine; outline: as §2
[21] = compound: C=C(F)c1sc(CNCCCNc2cc(=O)c3ccccc3[nH]2)c(C)c1Br; assay: Ratio of Kcat to Km for Staphylococcus aureus MetRS I57N A247E mutant in presence of tRNA; outline: as §3
[22] = compound: C=C(F)c1sc(CNCCCNc2cc(=O)c3ccccc3[nH]2)c(C)c1Br; assay: Ratio of Kcat to Km for Staphylococcus aureus MetRS I57N A247E mutant in presence of ATP; outline: as §2
[23] = compound: C=C(F)c1sc(CNCCCNc2cc(=O)c3ccccc3[nH]2)c(C)c1Br; assay: Activity of Staphylococcus aureus MetRS I57N, A247E mutant by ATP:PPi exchange assay in presence of methionine; outline: as §1
[24] = compound: C=C(F)c1sc(CNCCCNc2cc(=O)c3ccccc3[nH]2)c(C)c1Br; assay: Activity of streptococcus aureus MetRS I57N, A247E mutant by scintillation proximity assay in presence of tRNA; details: Staphylococcus aureus

B1: Methionine--tRNA ligase (Staphylococcus aureus subsp. aureus MW2), Q8NY00 I57N,I238F (protein)
chain: MAKETFYITTPIYYPSGNLHIGHAYSTVAGDVIARYKRMQGYDVRYLTGTDEHGQKNQEKAQKAGKTEIEYLDEMIAGIKQLWAKLEISNDDFIRTTEERHKHVVEQVFERLLKQGDIYLGEYEGWYSVPDETYYTESQLVDPQYENGKIIGGKSPDSGHEVELVKEESYFFNISKYTDRLLEFYDQNPDFIQPPSRKNEMINNFIKPGLADLAVSRTSFNWGVHVPSNPKHVVYVWFDALVNYISALGYLSDDESLFNKYWPADIHLMAKEIVRFHSIIWPILLMALDLPLPKKVFAHGWILMKDGKMSKSKGNVVDPNILIDRYGLDATRYYLMRELPFGSDGVFTPEAFVERTNFDLANDLGNLVNRTISMVNKYFDGELPAYQGPLHELDEEMEAMALETVKSYTESMESLQFSVALSTVWKFISRTNKYIDETTPWVLAKDDSQKDMLGNVMAHLVENIRYAAVLLRPFLTHAPKEIFEQLNINNPQFMEFSSLEQYGVLTESIMVTGQPKPIFPRLDSEAEIAYIKESMQPPATEEEKEEIPSKPQIDIKDFDKVEIKAATIINAEHVKKSDKLLKIQVDLDSEQRQIVSGIAKFYTPDDIIGKKVAVVTNLKPAKLMGQKSEGMILSAEKDGVLTLVSLPSAIPNGAVIK
What does the source list for B1?
Km [1]: 85 µM; kcat [1]: 13 s⁻¹; kcat/Km [2]: 150000 M⁻¹ s⁻¹; Km [3]: 1610 µM; Km [4]: 0.89 µM; kcat [4]: 0.066 s⁻¹; kcat/Km [5]: 8000 M⁻¹ s⁻¹; kcat/Km [6]: 74000 M⁻¹ s⁻¹

B2: Methionine--tRNA ligase (Staphylococcus aureus subsp. aureus MW2), Q8NY00 I57N,G54S (protein)
chain: B1 chain with G54S, F238I
For B2, which kcat/Km [7] is on record?
The kcat/Km was 20000 M⁻¹ s⁻¹.

What about the kcat/Km [8] of the same protein?
The kcat/Km was 8000 M⁻¹ s⁻¹.

And the Km [9]?
Its Km is 0.41 µM.

And the kcat [9]?
Its kcat is 0.002 s⁻¹.

And the Km [10]?
Its Km is 765 µM.

And the Km [11]?
Its Km is 360 µM.

And the kcat [11]?
Its kcat is 6 s⁻¹.

What about the kcat/Km [12] of the same protein?
Its kcat/Km is 5000 M⁻¹ s⁻¹.

B3: Methionine--tRNA ligase (Staphylococcus aureus subsp. aureus MW2), Q8NY00 G54A,A64P (protein)
chain: B1 chain with G54A, N57I, A64P, F238I
Which results are given for B3?
Km [13]: 760 µM; kcat/Km [14]: 1000 M⁻¹ s⁻¹; Km [15]: 1070 µM; kcat [15]: 1 s⁻¹; kcat/Km [16]: 1000 M⁻¹ s⁻¹; Km [17]: 0.57 µM; kcat [17]: 0.001 s⁻¹; kcat/Km [18]: 2000 M⁻¹ s⁻¹

B4: Methionine--tRNA ligase (Staphylococcus aureus subsp. aureus MW2), Q8NY00 I57N,A247E (protein)
chain: B1 chain with F238I, A247E
What does the source list for B4?
Km [19]: 2230 µM; kcat/Km [20]: 40000 M⁻¹ s⁻¹; kcat/Km [21]: 18000 M⁻¹ s⁻¹; kcat/Km [22]: 5000 M⁻¹ s⁻¹; Km [23]: 250 µM; kcat [23]: 11 s⁻¹; Km [24]: 0.45 µM; kcat [24]: 0.008 s⁻¹
